Active and inactive are the calls of the source. The rule behind the calls is not given here.
Key:
HCT-116 [1] = experiment: Cell cycle arrest in human HCT116 cells assessed as accumulation at G2/M phase at 77 uM after 48 hrs; format: functional
Method in brief: (§1)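 Cells seeded at 8 · 10^5 per 60 mm dish, allowed to settle 24 h (37 °C, 5% CO2), then exposed to the drug for 24 or 48 h. Adherent plus floating cells (5 · 10^5) were fixed in cold 70% ethanol at −20 °C overnight, treated with RNase A (100 µg/mL) and stained with propidium iodide (20 µg/mL) in Vindelov's solution for 30 min at RT. Flow cytometry used 488 nm excitation, FL-2 at 585 ± 21 nm, and histograms were modelled for G0/G1, S and G2/M fractions.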

HCT-116 [2] = experiment: Induction of DNA fragmentation in human HCT116 cells after 48 hrs; format: functional, cell-based
Method in brief: (§2)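 HCT-116 cells were treated for 24 or 48 h. Adherent and floating cells (5 × 10^5) were pooled, fixed in cold 70% ethanol and held overnight at −20 °C. Samples were treated with RNase A (100 µg/mL) and stained with propidium iodide (20 µg/mL) in Vindelov's solution for 30 min at RT. Flow cytometry used 488 nm excitation with emission at 585 nm. Subdiploid (subG0/G1) particles were scored on a logarithmic scale, with debris gated out on FSC × SSC.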

DNA [3] = experiment: Binding affinity to calf thymus DNA at 4 uM by fluorescence spectrophotometric titration; format: nucleic-acid assay; details: Bos taurus
Method in brief: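 ctDNA sonicated in TE buffer, concentration taken from A260 and given in base pairs. Compound (4 µM) in 0.01 M Tris, pH 7.4, 25 °C titrated with ctDNA (0–55 µM bp) until spectra stopped changing. Excitation 424 nm, slit widths 10 nm; binding constant derived from the change in emission.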

DNA [4] = experiment: Binding affinity to calf thymus DNA at 50 uM by circular dichroism spectrophotometric titration; format: nucleic-acid assay; details: Bos taurus
HeLa [5] = experiment: Cytotoxicity against human HeLa cells after 48 hrs by MTT assay; format: functional, cell-based
HeLa [6] = experiment: Cytotoxicity against human HeLa cells after 72 hrs by MTT assay; format: functional, cell-based
HCT-116 [7] = experiment: Cytotoxicity against human HCT116 cells after 48 hrs by MTT assay; format: functional, cell-based; details: HCT-116, 48 h
HCT-116 [8] = experiment: Cytotoxicity against human HCT116 cells after 72 hrs by MTT assay; format: functional, cell-based; details: Homo sapiens, HCT-116, 72 h
HeLa [9] = experiment: Antiproliferative activity against human HeLa cells assessed as increase of floating cells in total cell population at 5.50 uM after 24 hrs; format: functional
Method in brief: (§3)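 Cells seeded (8 · 10^5 per 60 mm dish), allowed to settle 24 h at 37 °C, 5% CO2, then treated with a single concentration for 24 or 48 h. Adherent and floating cells counted by Coulter counter. Total cell number given as % of untreated control; floating cells as % of total cell number.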

HeLa [10] = experiment: Antiproliferative activity against human HeLa cells assessed as decrease in total cell population at 5.50 uM after 24 hrs; format: functional; design: scale not given: the % may be the effect or the level left; method in brief: as §3
HeLa [11] = experiment: Antiproliferative activity against human HeLa cells assessed as increase of floating cells in total cell population at 5.50 uM after 48 hrs; format: functional; method in brief: as §3
HeLa [12] = experiment: Antiproliferative activity against human HeLa cells assessed as decrease in total cell population at 5.50 uM after 48 hrs; format: functional; design: scale not given: the % may be the effect or the level left; method in brief: as §3
HCT-116 [13] = experiment: Antiproliferative activity against human HCT116 cells assessed as increase of floating cells in total cell population at 77 uM after 24 hrs; format: functional; method in brief: as §3
HCT-116 [14] = experiment: Antiproliferative activity against human HCT116 cells assessed as decrease in total cell population at 77 uM after 24 hrs; format: functional; design: scale not given: the % may be the effect or the level left; method in brief: as §3
HCT-116 [15] = experiment: Antiproliferative activity against human HCT116 cells assessed as increase of floating cells in total cell population at 77 uM after 48 hrs; format: functional; method in brief: as §3
HCT-116 [16] = experiment: Antiproliferative activity against human HCT116 cells assessed as decrease in total cell population at 77 uM after 48 hrs; format: functional; design: scale not given: the % may be the effect or the level left; method in brief: as §3
HeLa [17] = experiment: Induction of apoptosis in human HeLa cells at 5.50 uM after 48 hrs; format: functional
Method in brief: (§4)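 After 24 or 48 h of drug exposure, all cells were collected, combining trypsinised adherent cells with floating cells from the medium. Cells (1 × 10^6) were fixed in cold 70% ethanol overnight at −20 °C and stained with DAPI (10 µg/mL) for 30 min in the dark at RT. Under fluorescence microscopy, 300 cells per sample were scored, with condensed or fragmented nuclei counted as apoptotic.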

HCT-116 [18] = experiment: Induction of apoptosis in human HCT116 cells at 77 uM after 24 hrs; format: functional; method in brief: as §4
HCT-116 [19] = experiment: Induction of apoptosis in human HCT116 cells at 77 uM after 48 hrs; format: functional; method in brief: as §4
HCT-116 [20] = experiment: Induction of DNA fragmentation in human HCT116 cells after 24 hrs; format: functional, cell-based; method in brief: as §2
HeLa [21] = experiment: Cell cycle arrest in human HeLa cells assessed as accumulation at G0/G1 phase at 5.50 uM after 24 hrs; format: functional; method in brief: as §1
HeLa [22] = experiment: Cell cycle arrest in human HeLa cells assessed as accumulation at G0/G1 phase at 5.50 uM after 48 hrs; format: functional; method in brief: as §1
HCT-116 [23] = experiment: Cell cycle arrest in human HCT116 cells assessed as accumulation at G0/G1 phase at 77 uM after 24 hrs; format: functional
Method in brief: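 Adherent plus floating cells (5 · 10^5) collected 24 or 48 h after treatment, fixed in cold 70% ethanol at −20 °C overnight, washed in PBS. RNase A (100 µg/mL) and propidium iodide (20 µg/mL) in Vindelov's solution, 30 min at RT. Flow cytometry with 488 nm excitation, emission 585 ± 21 nm; % cells per cycle phase from DNA content histograms.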

HCT-116 [24] = experiment: Cell cycle arrest in human HCT116 cells assessed as accumulation at G0/G1 phase at 77 uM after 48 hrs; format: functional; method in brief: as §1
HeLa [25] = experiment: Cell cycle arrest in human HeLa cells assessed as accumulation at S phase at 5.50 uM after 24 hrs; format: functional; method in brief: as §1
HeLa [26] = experiment: Cell cycle arrest in human HeLa cells assessed as accumulation at S phase at 5.50 uM after 48 hrs; format: functional; method in brief: as §1
HCT-116 [27] = experiment: Cell cycle arrest in human HCT116 cells assessed as accumulation at S phase at 77 uM after 24 hrs; format: functional; method in brief: as §1
HCT-116 [28] = experiment: Cell cycle arrest in human HCT116 cells assessed as accumulation at S phase at 77 uM after 48 hrs; format: functional; method in brief: as §1
HeLa [29] = experiment: Cell cycle arrest in human HeLa cells assessed as accumulation at G2/M phase at 5.50 uM after 24 hrs; format: functional; method in brief: as §1
HeLa [30] = experiment: Cell cycle arrest in human HeLa cells assessed as accumulation at G2/M phase at 5.50 uM after 48 hrs; format: functional; method in brief: as §1
HCT-116 [31] = experiment: Cell cycle arrest in human HCT116 cells assessed as accumulation at G2/M phase at 77 uM after 24 hrs; format: functional; method in brief: as §1

SMILES: CCCCNC(=O)Nc1ccc2cc3ccc(NC(=O)NCCCC)cc3nc2c1.Cl
- Activity (HCT-116 [1]): 28.85%
- Activity (HCT-116 [2]): Active
- K (DNA [3]): 2.4 ×10⁵ /M
- Activity (DNA [4]): Active
- IC50 (HeLa [5]): 5.41 µM
- IC50 (HeLa [6]): 11.5 µM
- IC50 (HCT-116 [7]): 77 µM
- IC50 (HCT-116 [8]): 43.9 µM
- Activity (HeLa [9]): 4.03%
- Activity (HeLa [10]): 92.75%
- Activity (HeLa [11]): 3.93%
- Activity (HeLa [12]): 96.5%
- Activity (HCT-116 [13]): 51.08%
- Activity (HCT-116 [14]): 47.4%
- Activity (HCT-116 [15]): 33.41%
- Activity (HCT-116 [16]): 27.58%
- Activity (HeLa [17]): 0.44%
- Activity (HCT-116 [18]): 9.67%
- Activity (HCT-116 [19]): 3.89%
- Activity (HCT-116 [20]): Active
- Activity (HeLa [21]): 61.17%
- Activity (HeLa [22]): 74.91%
- Activity (HCT-116 [23]): 39.97%
- Activity (HCT-116 [24]): 43.91%
- Activity (HeLa [25]): 24.95%
- Activity (HeLa [26]): 15.5%
- Activity (HCT-116 [27]): 22.52%
- Activity (HCT-116 [28]): 27.24%
- Activity (HeLa [29]): 13.88%
- Activity (HeLa [30]): 9.6%
- Activity (HCT-116 [31]): 37.51%
